pKd: −log10 of the molar value. Where two headings read alike, the source gives them in different places.
Legend:
[1] = target: T1, P-gp (Homo sapiens, UniProt P08183); conditions: SPR screening of 50 natural products, remarkable response values
[2] = target: T1, P-gp; conditions: for pKd: Table 2, steady-state affinity model (1:1), reference FC SMALPs-MCF-7; for Rmax: analyte binding capacity from steady-state fit
[3] = tested on: MCF-7/ADR cells; format: cell-based, human; conditions: after 24 h pre-incubation with non-toxic concentration of the compound
Outline: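 Adr-resistant MCF-7/ADR cells were kept in RPMI 1640 with 10% FBS and 1000 ng/mL Adr. Cells were seeded at 5 × 10^3/well and pre-treated 24 h with the test compound at its highest non-toxic level (95% viability by 24 h CCK8 over 1.25–80 μmol/L). Adr (0–100 μmol/L) was then added for 24 h.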

[4] = target: T1, P-gp; experiment: biochemical; conditions: Table 2, steady-state affinity model (1:1), reference FC SMALPs-MCF-7
[5] = target: T1, P-gp; experiment: Rh123 bidirectional transport experiment in MDCK-MDR1 cell monolayer; format: cell-based; conditions: MDCK-MDR1 cells, pre-incubation with the compound
Outline: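 MDCK cells transfected with MDR1 were grown in DMEM with 10% FBS, streptomycin and penicillin, then used as monolayers on Transwell plates. Rh123 served as the P-gp substrate. Apparent permeability was measured in both directions, apical→basolateral and basolateral→apical, with efflux rate (ER) derived from these, for treated versus control monolayers (mean ± SD, n = 3).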

T1 sequence (P08183 whole entry): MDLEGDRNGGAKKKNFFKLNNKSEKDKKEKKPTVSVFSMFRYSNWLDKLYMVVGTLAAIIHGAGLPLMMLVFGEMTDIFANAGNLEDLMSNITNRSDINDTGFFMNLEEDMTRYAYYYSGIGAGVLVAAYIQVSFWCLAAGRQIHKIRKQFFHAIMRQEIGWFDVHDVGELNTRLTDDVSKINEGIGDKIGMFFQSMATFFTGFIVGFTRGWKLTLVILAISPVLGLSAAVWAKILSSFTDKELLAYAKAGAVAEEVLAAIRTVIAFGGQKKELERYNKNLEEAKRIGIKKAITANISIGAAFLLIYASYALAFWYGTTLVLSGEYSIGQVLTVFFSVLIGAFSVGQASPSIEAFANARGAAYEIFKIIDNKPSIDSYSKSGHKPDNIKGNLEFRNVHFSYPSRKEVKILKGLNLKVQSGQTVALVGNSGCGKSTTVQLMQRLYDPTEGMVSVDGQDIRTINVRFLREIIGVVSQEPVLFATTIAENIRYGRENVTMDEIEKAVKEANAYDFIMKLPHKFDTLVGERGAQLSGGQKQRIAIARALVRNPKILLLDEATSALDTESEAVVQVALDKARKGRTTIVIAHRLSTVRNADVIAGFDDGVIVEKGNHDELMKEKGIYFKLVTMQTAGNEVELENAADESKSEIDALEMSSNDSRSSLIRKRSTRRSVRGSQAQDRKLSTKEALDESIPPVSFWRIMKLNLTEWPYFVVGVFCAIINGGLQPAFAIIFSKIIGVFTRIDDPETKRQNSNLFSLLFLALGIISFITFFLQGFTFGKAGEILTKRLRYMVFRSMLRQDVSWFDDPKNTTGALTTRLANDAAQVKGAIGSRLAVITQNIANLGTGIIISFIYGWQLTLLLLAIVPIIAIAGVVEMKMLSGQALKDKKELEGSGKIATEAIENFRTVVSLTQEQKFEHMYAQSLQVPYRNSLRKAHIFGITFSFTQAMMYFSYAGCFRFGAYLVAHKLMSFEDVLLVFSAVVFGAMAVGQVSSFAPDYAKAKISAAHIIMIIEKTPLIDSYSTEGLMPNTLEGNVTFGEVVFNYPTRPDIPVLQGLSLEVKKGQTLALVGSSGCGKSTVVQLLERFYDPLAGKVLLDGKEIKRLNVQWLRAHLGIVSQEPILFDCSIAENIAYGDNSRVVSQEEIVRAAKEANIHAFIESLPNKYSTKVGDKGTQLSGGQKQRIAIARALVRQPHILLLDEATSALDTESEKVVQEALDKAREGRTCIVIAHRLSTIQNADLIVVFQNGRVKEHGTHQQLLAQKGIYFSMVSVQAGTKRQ

## C/C=C(/C)C(=O)O[C@H]1[C@@H](OC(C)=O)c2c(ccc3ccc(=O)oc23)OC1(C)C [Praeruptorin A]
[1]
  Screening outcome: target compound binding to P-gp: could bind to P-gp
[2]
  pKd: 5.14
  Rmax: 2.618 RU

## COc1ccc(-c2oc3c(CC=C(C)C)c(O)cc(O)c3c(=O)c2O)cc1 [Icaritin]
[1]
  Screening outcome: target compound binding to P-gp: could bind to P-gp
[2]
  pKd: 5.59
  Rmax: 13.86 RU

## C/C=C/C[C@@H](C)C(=O)[C@H]1C(=O)N[C@@H](C(C)C)C(=O)N(C)CC(=O)N(C)[C@@H](CC(C)C)C(=O)N[C@@H](C(C)C)C(=O)N(C)[C@@H](CC(C)C)C(=O)N[C@@H](C)C(=O)N[C@H](C)C(=O)N(C)[C@@H](CC(C)C)C(=O)N(C)[C@@H](CC(C)C)C(=O)N(C)[C@@H](C(C)C)C(=O)N1C [Valspodar, valspodar, reference compound]
[3]
  Sensitivity of MCF-7/ADR cells to Adr: significantly increased

## O=c1cc(-c2ccc(O)c(O)c2)oc2cc(O)cc(O)c12 [Luteolin]
[1]
  Screening outcome: target compound binding to P-gp: could bind to P-gp
[2]
  Rmax: 47.21 RU
[4]
  pKd: 4.29

## COc1cc(/C=C/C(=O)CC(=O)/C=C/c2ccc(O)c(OC)c2)ccc1O [Curcumin]
[3]
  Sensitivity of MCF-7/ADR cells to Adr: could not improve the sensitivity
[2]
  Rmax: 270.2 RU
[4]
  pKd: 3.82

## C/C=C(/C)C(=O)O[C@H]1c2c(ccc3ccc(=O)oc23)OC(C)(C)[C@H]1OC(=O)/C(C)=C\C [Praeruptorin B]
[3]
  Sensitivity of MCF-7/ADR cells to Adr: significantly increased
[5]
  Effect on ER of Rh123 / P-gp function (in words): significantly reduce the ER of Rh123
[1]
  Screening outcome: target compound binding to P-gp: could bind to P-gp
[2]
  pKd: 6.27
  Rmax: 3.498 RU

## COc1ccc2cc1Oc1ccc(cc1)C[C@H]1c3cc(c(OC)cc3CCN1C)Oc1c(OC)c(OC)cc3c1[C@H](C2)N(C)CC3 [Tetrandrine]
[3]
  Sensitivity of MCF-7/ADR cells to Adr: significantly increased
[1]
  Screening outcome: target compound binding to P-gp: could bind to P-gp
[2]
  Rmax: 11.24 RU
[4]
  pKd: 3.66

## COc1ccc2cc1Oc1ccc(cc1)C[C@H]1c3cc(c(OC)cc3CCN1C)Oc1c(O)c(OC)cc3c1[C@H](C2)N(C)CC3 [Fangchinoline]
[3]
  Sensitivity of MCF-7/ADR cells to Adr: significantly increased
[1]
  Screening outcome: target compound binding to P-gp: could bind to P-gp
[2]
  Rmax: 24.92 RU
[4]
  pKd: 3.94

## COc1cccc(O)c1-c1cc(=O)c2c(O)c(OC)c(OC)c(OC)c2o1 [Neobaicalein]
[3]
  Sensitivity of MCF-7/ADR cells to Adr: significantly increased
[5]
  Effect on ER of Rh123 / P-gp function (in words): significantly reduce the ER of Rh123
[1]
  Screening outcome: target compound binding to P-gp: could bind to P-gp
[2]
  pKd: 3.90
  Rmax: 89.01 RU

## O=C(/C=C/c1ccc(O)cc1)c1ccc(O)cc1O [Isoliquiritigenin]
[3]
  Sensitivity of MCF-7/ADR cells to Adr: could not improve the sensitivity
[2]
  Rmax: 114 RU
[4]
  pKd: 3.59

— PMC9293711 (Acta Pharmaceutica Sinica. B, 2022)
